# Results: ChEMBL document CHEMBL3272173, “Synthesis and biological activity of peptide antagonists of luliberin (luteinizing hormone-releasing hormone)” (J Med Chem, 1979)
# Where “and” joins values, the source holds several entries; their conditions need not be identical. Equal values may be shown once.
# Columns and labels:
# [1] = biological target: T1, Gonadotropin-releasing hormone receptor (Rattus norvegicus) (UniProt P30969); assay: In vitro antagonist activity at GNRHR in CD rat anterior pituitary gland assessed as ratio of molar concentration of compound to LH-RH for inhibition of LH-RH-stimulated LH release after 4 hrs by radioimmunoassay
# T1 sequence (whole entry): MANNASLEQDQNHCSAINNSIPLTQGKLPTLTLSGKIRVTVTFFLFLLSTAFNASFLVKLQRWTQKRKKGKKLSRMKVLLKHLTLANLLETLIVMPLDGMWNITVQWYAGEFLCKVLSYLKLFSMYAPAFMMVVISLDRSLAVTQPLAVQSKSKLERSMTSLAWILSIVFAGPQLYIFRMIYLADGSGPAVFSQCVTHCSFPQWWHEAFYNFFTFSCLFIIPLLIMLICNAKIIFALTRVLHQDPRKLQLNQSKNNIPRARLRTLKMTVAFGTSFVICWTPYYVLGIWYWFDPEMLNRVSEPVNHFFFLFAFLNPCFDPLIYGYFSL
# Summary of the method: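 Monolayers were cultured 4 days from dissociated anterior pituitary cells of diestrus CD rats. They were exposed in duplicate to LH-RH (2-5 × 10^-10 M) plus multiple analogue concentrations in serum-free DME for 4 h at 37 °C. LH in the medium was measured by radioimmunoassay. The ED50 molar ratio is the analogue:LH-RH molar ratio giving 50% inhibition of LH-RH-stimulated LH release.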
# [2] = biological target: T1, Gonadotropin-releasing hormone receptor (Rattus norvegicus); assay: In vitro antagonist activity at GNRHR in CD rat anterior pituitary gland assessed as inhibition of LH-RH-stimulated LH release at compound to LH-RH molar ratio of 40 after 4 hrs by radioimmunoassay; conditions: concentration not given here
# Summary of the method: (§1)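 Anterior pituitaries from diestrus CD rats (200-250 g) were dissociated enzymatically (collagenase, hyaluronidase, then Viokase). Cells were cultured 4 days at 1.67 × 10^5 cells/mL in DME with 10% horse serum and 2.5% fetal calf serum, then washed serum-free. Duplicate cultures received LH-RH (2-5 × 10^-10 M) with a single analogue concentration in serum-free DME for 4 h at 37 °C. LH in the medium was measured by RIA and reported as % inhibition of LH-RH-stimulated release.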
# [3] = biological target: T1, Gonadotropin-releasing hormone receptor (Rattus norvegicus); assay: In vitro antagonist activity at GNRHR in CD rat anterior pituitary gland assessed as inhibition of LH-RH-stimulated LH release at compound to LH-RH molar ratio of 100 after 4 hrs by radioimmunoassay; conditions: concentration not given here; summary of the method: as §1
# [4] = biological target: T1, Gonadotropin-releasing hormone receptor (Rattus norvegicus); assay: In vitro antagonist activity at GNRHR in CD rat anterior pituitary gland assessed as inhibition of LH-RH-stimulated LH release at compound to LH-RH molar ratio of 5 after 4 hrs by radioimmunoassay; conditions: concentration not given here; summary of the method: as §1
# [5] = biological target: T1, Gonadotropin-releasing hormone receptor (Rattus norvegicus); assay: In vitro antagonist activity at GNRHR in CD rat anterior pituitary gland assessed as inhibition of LH-RH-stimulated LH release at compound to LH-RH molar ratio of 28 after 4 hrs by radioimmunoassay; conditions: concentration not given here; summary of the method: as §1
# [6] = biological target: T1, Gonadotropin-releasing hormone receptor (Rattus norvegicus); assay: In vitro antagonist activity at GNRHR in CD rat anterior pituitary gland assessed as inhibition of LH-RH-stimulated LH release at compound to LH-RH molar ratio of 1.7 after 4 hrs by radioimmunoassay; conditions: concentration not given here; summary of the method: as §1
# [7] = biological target: T1, Gonadotropin-releasing hormone receptor (Rattus norvegicus); assay: In vitro antagonist activity at GNRHR in CD rat anterior pituitary gland assessed as inhibition of LH-RH-stimulated LH release at compound to LH-RH molar ratio of 20 after 4 hrs by radioimmunoassay; conditions: concentration not given here; summary of the method: as §1
# [8] = biological target: T1, Gonadotropin-releasing hormone receptor (Rattus norvegicus); assay: In vitro antagonist activity at GNRHR in CD rat anterior pituitary gland assessed as inhibition of LH-RH-stimulated LH release at compound to LH-RH molar ratio of 2000 after 4 hrs by radioimmunoassay; conditions: concentration not given here; summary of the method: as §1
# [9] = system: Rattus norvegicus; assay: Antiovulatory activity in CD rat assessed as blockade of ovulation at 1 mg, sc administered as six doses at 1200, 1230, 1300, 1350, 1400 and 1450 hrs during proestrus stage measured during estrus stage by dissecting microscopic analysis; type: functional
# Summary of the method: (§2)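 Cycling Charles River CD rats were given six subcutaneous injections of analogue in 0.1 mL propylene glycol on the afternoon of proestrus, and controls received vehicle alone. Rats were killed the next morning (estrus). Ovulating animals were scored and ova in the oviducts were counted under a dissecting microscope.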
# [10] = system: Rattus norvegicus; assay: Antiovulatory activity in sc dosed CD rat assessed as blockade of ovulation administered as six doses at 1200, 1230, 1300, 1350, 1400 and 1450 hrs during proestrus stage measured during estrus stage by dissecting microscopic analysis; type: functional; summary of the method: as §2
# [11] = Solubility of the compound in 0.9% sodium chloride; type: physicochemical
# [12] = system: Rattus norvegicus; assay: Antiovulatory activity in CD rat assessed as blockade of ovulation at 0.1 mg, sc administered as six doses at 1200, 1230, 1300, 1350, 1400 and 1450 hrs during proestrus stage measured during estrus stage by dissecting microscopic analysis; type: functional; summary of the method: as §2
# [13] = Solubility of the compound in water; type: physicochemical
# [14] = biological target: T1, Gonadotropin-releasing hormone receptor (Rattus norvegicus); assay: In vitro antagonist activity at GNRHR in CD rat anterior pituitary gland assessed as inhibition of LH-RH-stimulated LH release at compound to LH-RH molar ratio of 57 after 4 hrs by radioimmunoassay; conditions: concentration not given here; summary of the method: as §1
# [15] = system: Rattus norvegicus; assay: Antiovulatory activity in CD rat assessed as blockade of ovulation at 0.3 mg, sc administered as six doses at 1200, 1230, 1300, 1350, 1400 and 1450 hrs during proestrus stage measured during estrus stage by dissecting microscopic analysis; type: functional; summary of the method: as §2
# [16] = biological target: T1, Gonadotropin-releasing hormone receptor (Rattus norvegicus); assay: In vitro antagonist activity at GNRHR in CD rat anterior pituitary gland assessed as inhibition of LH-RH-stimulated LH release at compound to LH-RH molar ratio of 500 after 4 hrs by radioimmunoassay; conditions: concentration not given here; summary of the method: as §1
# [17] = system: Rattus norvegicus; assay: Antiovulatory activity in CD rat assessed as blockade of ovulation at 10 mg, sc administered as six doses at 1200, 1230, 1300, 1350, 1400 and 1450 hrs during proestrus stage measured during estrus stage by dissecting microscopic analysis; type: functional; summary of the method: as §2
smiles,measurement,setting,value
CCNC(=O)[C@@H]1CCCN1C(=O)[C@H](CCCNC(=N)N)NC(=O)[C@H](CC(C)C)NC(=O)[C@@H](Cc1ccccc1)NC(=O)[C@H](Cc1ccc(O)cc1)NC(=O)[C@H](CO)NC(=O)[C@H](Cc1c[nH]c2ccccc12)NC(=O)[C@H](CCC(N)=O)NC(=O)OCc1ccccc1,ED50,[1],12.8 molar ratio and 7.7 molar ratio
same,inhibition,[2],70%
same,inhibition,[3],70%
CCNC(=O)[C@@H]1CCCN1C(=O)[C@H](CCCNC(=N)N)NC(=O)[C@H](CC(C)C)NC(=O)[C@H](NC(=O)[C@H](Cc1ccc(O)cc1)NC(=O)[C@H](CO)NC(=O)[C@H](Cc1c[nH]c2ccccc12)NC(=O)[C@H](CCC(N)=O)NC(=O)OCc1ccccc1)[C@@H](O)c1ccccc1,inhibition,[4],77%
same,inhibition,[5],82%
CC(C)C[C@H](NC(=O)[C@@H](Cc1c[nH]c2ccccc12)NC(=O)[C@H](Cc1ccc(O)cc1)NC(=O)[C@H](CO)NC(=O)[C@H](Cc1c[nH]c2ccccc12)NC(=O)[C@H](COCc1ccccc1)NC(=O)OC(C)(C)C)C(=O)N[C@@H](CCCNC(=N)N)C(=O)N1CCC[C@H]1C(=O)NCC(N)=O,ED50,[1],1.3 molar ratio and 2 molar ratio
same,inhibition,[6],64%
same,inhibition,[7],71%
CC(=O)O.CCNC(=O)[C@@H]1CCCN1C(=O)[C@H](CCCNC(=N)N)NC(=O)[C@H](CC(C)C)NC(=O)[C@@H](CC(N)=O)NC(=O)[C@H](Cc1ccc(O)cc1)NC(=O)[C@H](CO)NC(=O)[C@H](Cc1c[nH]c2ccccc12)NC(=O)[C@H](CCC(N)=O)NC(=O)OCc1ccccc1,ED50,[1],300 molar ratio
same,inhibition,[8],100%
same,inhibition (INH),[9],20%
same,ED50,[10],>1 mg
CC(=O)O.CC(C)C[C@H](NC(=O)[C@@H](Cc1c[nH]c2ccccc12)NC(=O)[C@H](Cc1ccc(O)cc1)NC(=O)[C@H](CO)NC(=O)[C@H](Cc1c[nH]c2ccccc12)NC(=O)[C@H](COCc1ccccc1)NC(=O)OC(C)(C)C)C(=O)N[C@@H](CCCNC(=N)N)C(=O)N1CCC[C@H]1C(=O)NCC(N)=O,solubility,[11],16 µg/mL
same,ED50,[10],0.05 mg
same,inhibition (INH),[12],100%
same,solubility,[13],3000 µg/mL
CC(C)C[C@H](NC(=O)[C@@H](Cc1c[nH]c2ccccc12)NC(=O)[C@H](Cc1ccc(O)cc1)NC(=O)[C@H](CO)NC(=O)[C@H](Cc1c[nH]c2ccccc12)NC(=O)[C@H](COCc1ccccc1)NC(=O)OC(C)(C)C)C(=O)N[C@@H](CCCNC(=N)N)C(=O)N1CCC[C@H]1C(=O)NCC(N)=O.Cl,ED50,[10],0.05 mg
same,inhibition (INH),[12]; in the assay text read “at 1 mg” for “at 0.1 mg”,100%
same,solubility,[13],1000 µg/mL
CCNC(=O)[C@@H]1CCCN1C(=O)[C@H](CCCNC(=N)N)NC(=O)[C@H](CC(C)C)NC(=O)[C@@H](Cc1ccccc1)NC(=O)[C@H](Cc1ccc(O)cc1)NC(=O)[C@H](CO)NC(=O)[C@H](Cc1c[nH]c2ccccc12)NC(=O)[C@H](COCc1ccccc1)NC(=O)OC(C)(C)C.Cl,ED50,[1],19 molar ratio
same,inhibition (INH),[9],0%
same,inhibition,[14],91%
same,ED50,[10],>10 mg
CC(C)C[C@H](NC(=O)[C@@H](Cc1ccccc1)NC(=O)[C@H](Cc1ccc(O)cc1)NC(=O)[C@H](CO)NC(=O)[C@H](Cc1c[nH]c2ccccc12)NC(=O)[C@@H](Cc1ccccc1)NC(=O)[C@@H]1CCC(=O)N1)C(=O)N[C@@H](CCCNC(=N)N)C(=O)N1CCC[C@H]1C(=O)NCC(N)=O.Cl,ED50,[1],76 molar ratio
same,inhibition (INH),[15],100%
same,ED50,[10],0.1 mg
same,inhibition,[16],98%
CCNC(=O)[C@@H]1CCCN1C(=O)[C@H](CCCNC(=N)N)NC(=O)[C@H](CC(C)C)NC(=O)[C@@H](Cc1ccccc1)NC(=O)[C@H](Cc1ccc(O)cc1)NC(=O)[C@H](CO)NC(=O)[C@H](Cc1c[nH]c2ccccc12)NC(=O)[C@H](CCC(N)=O)NC(=O)OCc1ccccc1.Cl,inhibition (INH),[17],0%
same,ED50,[10],>10 mg
